Source: PubChem BioAssay
Records with an inconclusive call do not appear.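 Rule for the calls, unless noted: active = inhibition over a set limit, the all-compound mean plus 3 SD, in both replicate runs; inconclusive = over that limit in just one replicate run; inactive = at or under that limit in both runs.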

Legend:
[1] = OD615 S. cerevisiae growth inhibition, permissive medium, pilot counter-assay, permissive growth control for S. cerevisiae lifespan shortening project (AID 705;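 active = growth inhibition above 25% in both replicates, a cutoff set 3 SD above the mean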); conditions: OD615, 24 h, at 10 µM, stronger effect = higher value
Method in brief: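 Material: engineered DeaD yeast; compound dosing: one dose 10 µM, DMSO 0.25% final; measure: yeast growth inhibition indicated by reduced 24 h OD615; detection: OD615 turbidity read; incubation: cells pre-grown 4 h, then 24 h compound exposure, 30 °C humidified; medium: permissive synthetic complete medium with raffinose and galactose carbon sources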

[2] = Restrictive medium S. cerevisiae growth inhibition, OD615, pilot screen of yeast lifespan reduction project, restrictive growth control (AID 706;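 active = growth inhibition above a set limit, 3 SD over mean compound inhibition, in both replicates, cut at about 43% in these data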;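 note: modified DeaD lifespan yeast strain shifted to restrictive glucose medium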); conditions: OD615, 48 h, at 10 µM, stronger effect = higher value
Method in brief: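 material = engineered S. cerevisiae DeaD strain | medium = glucose-based CSMM-D restrictive medium | times = 4 h pre-incubation, 48 h exposure at 30 °C | technique = OD615 absorbance reading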

[3] = viability gain of MRP-1-high H69AR cells under doxorubicin, pilot screen, MRP-1 activator project, CellTiter-Glo, duplicate (AID 807;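 active = viability increase at or above a cutoff of the median across tested compounds plus 3 SD, cut at about 8.5% in these data, passing the limit was not always enough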;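 note: compound pretreatment 18-22 h then 72 h combined with doxorubicin; 0% = doxorubicin alone and 100% = vehicle without doxorubicin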); conditions: H69AR viability with doxorubicin, CellTiter-Glo luminescence; at 10 µM; stronger effect = higher value
[4] = growth suppression of beta-catenin knockout HCT116, pilot screen, human colon tumor cells (AID 823;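 active = cell viability at or below a set limit in both duplicate runs, the limit being the all-compound median minus 4 SD, cut at about 23% in these data, passing the limit was not always enough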;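 note: 0% = wells killed by 20 µM Hyamine and 100% = untreated DMSO cell wells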); conditions: CellTiter-Glo, 60 h, at 10 µM, stronger effect = lower value
[5] = growth suppression of PTEN-deleted HCT116, pilot screen, cell-based, HCT116 clonal line, CellTiter-Glo (AID 824;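 active = viability at or below 27.92% in each of two runs, the all-compound median minus 4 SD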;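 note: 0% = 20 µM Hyamine control and 100% = vehicle cell control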); conditions: 60 h, at 10 µM, stronger effect = lower value
[6] = inhibitors of the yeast RAM network, pilot screen, dse1pr::URA3 reporter, 5-FOA selection (AID 869);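 note: 0% = DMSO wells with no growth and 100% = 10 µM 1-NA-PP1 with full growth; RAM network block rescues cells from 5-FOA so hits raise OD615 growth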; conditions: S. cerevisiae dse1pr::URA3 5-FOA growth, OD615, 2 d; at 10 µM; stronger effect = higher value; strain carries analog-sensitive mutant Cbk1 kinase

CCCOC(=O)c1ccc(NC(=O)CCC(=O)OCC)cc1
inactive: growth inhibition [1] -2.93% | growth inhibition [2] 0.845% | viability increase [3] -0.37% | viability [4] 98.8% | viability [5] 98.6% | inhibition [6] 2.24%

O=C1C2CCCN2C(c2ccc(F)cc2)N1c1ccc(Cl)cc1 (stereo not given)
inactive: growth inhibition [1] -13% | growth inhibition [2] -0.82% | viability increase [3] -2.59% | viability [4] 76.5% | viability [5] 67.8% | inhibition [6] 3.84%

COc1cc(/C=C/C2=NC(=O)C(C)(C)O2)ccc1O
inactive: growth inhibition [1] -1.35% | growth inhibition [2] 6.79% | viability increase [3] -7.42% | viability [4] 65.9% | viability [5] 71.9% | inhibition [6] 0.485%

NC/C(=N\O)c1ccc(Cl)cc1Cl
inactive: growth inhibition [1] -6.44% | growth inhibition [2] -12.5% | viability increase [3] 2.52% | viability [4] 97.7% | viability [5] 94.1% | inhibition [6] 1.2%

Cc1ccc(-c2nn(-c3ccccc3)cc2C2SCC(=O)N2Cc2ccccc2)o1 (stereo not given)
inactive: growth inhibition [1] -17.1% | growth inhibition [2] -9.89% | viability increase [3] -0.06% | viability [4] 74.2% | viability [5] 68.9% | inhibition [6] 0.94%

O=C(O)c1ccc(CSc2nnc(COc3ccc(Cl)cc3Cl)o2)cc1
inactive: growth inhibition [1] 10.6% | growth inhibition [2] 20.2% | viability increase [3] 2.94% | viability [4] 103% | viability [5] 94.1% | inhibition [6] 1.22%

Cn1c(=O)oc2cc(S(=O)(=O)N3CCC(C(=O)NCC4COc5ccccc5O4)CC3)ccc21 (stereo not given)
inactive: growth inhibition [1] -17.2% | growth inhibition [2] -19.6% | viability increase [3] 0.66% | viability [4] 103% | viability [5] 96.8% | inhibition [6] 3.92%

COC(=O)c1ccc2c(c1)N(Cc1ccccc1F)C(=O)c1ccccc1S2=O (stereo not given)
inactive: growth inhibition [1] -13.9% | growth inhibition [2] -2.4% | viability increase [3] -4.03% | viability [4] 75.9% | viability [5] 74% | inhibition [6] 1.02%

Cc1noc(/C=C/NCc2cccnc2)c1S(=O)(=O)N(C)CC(=O)N1CCc2ccccc21
inactive: growth inhibition [1] -10.2% | growth inhibition [2] -7.69% | viability increase [3] -3.19% | viability [4] 91.2% | viability [5] 86.4% | inhibition [6] 2.5%

CCOC(=O)C1CCN(C(=O)Nc2ccc(Cl)cc2)CC1
inactive: growth inhibition [1] -17.2% | growth inhibition [2] -13.1% | viability increase [3] 1.32% | viability [4] 96.7% | viability [5] 102% | inhibition [6] -0.18%

CC1CCN(c2nc(-c3ccccc3)cc(C(F)(F)F)n2)CC1
inactive: growth inhibition [1] -10.7% | growth inhibition [2] -11% | viability increase [3] -1.76% | viability [4] 88.1% | viability [5] 90.6% | inhibition [6] 2.21%

C=CCNc1ncnc2c1cnn2-c1ccc(Cl)cc1
inactive: growth inhibition [1] -2.23% | growth inhibition [2] 1.64% | viability increase [3] 2.88% | viability [4] 106% | viability [5] 106% | inhibition [6] 4.6%

COC(=O)CSc1nc2ccc(NC(=O)CSc3nnnn3Cc3ccccc3)cc2s1
inactive: growth inhibition [1] -3.46% | growth inhibition [2] 13.8% | viability increase [3] 1.67% | viability [4] 87.2% | viability [5] 96.9% | inhibition [6] 4.05%

COc1ccc(OCCn2c(NC(=O)c3ccco3)nc3ccccc32)cc1
inactive: growth inhibition [1] 2.63% | growth inhibition [2] 9.83% | viability increase [3] -6.84% | viability [4] 56.9% | viability [5] 57.9% | inhibition [6] 3.36%

CC1CCN(c2nc3c(c(=O)[nH]c(=O)n3C)n2CCCc2ccccc2)CC1
inactive: growth inhibition [1] -15.8% | growth inhibition [2] -41.8% | viability increase [3] -3.5% | viability [4] 79.9% | viability [5] 72.9% | inhibition [6] 1.45%

COc1ccc(NC(=O)c2nnn(Cc3ccc(SC)cc3)c2N)c(OC)c1
inactive: growth inhibition [1] -1.88% | growth inhibition [2] -10.7% | viability increase [3] -0.11% | viability [4] 100% | viability [5] 93.1% | inhibition [6] 4.42%

Oc1ccccc1C(=S)N1CCCCC1
inactive: growth inhibition [1] 8.11% | growth inhibition [2] 23.6% | viability increase [3] -2.83% | viability [4] 94.7% | viability [5] 89.8% | inhibition [6] 2.25%

Nc1ccc(S(=O)(=O)N2CCCc3ccccc32)cc1
inactive: growth inhibition [1] -18.7% | growth inhibition [2] -24% | viability increase [3] -3.42% | viability [4] 83% | viability [5] 83% | inhibition [6] 1.49%

COc1ccc(OC)c(-c2cc(C(=O)N3CCN(c4ccccc4)CC3)no2)c1
inactive: growth inhibition [1] -11.8% | growth inhibition [2] 20.3% | viability increase [3] -2.36% | viability [4] 96.9% | viability [5] 88.8% | inhibition [6] 1.72%

COc1ccc2cc(CCNC(=O)c3ccc(Br)o3)c(=O)[nH]c2c1
inactive: growth inhibition [1] -10.1% | growth inhibition [2] -17% | viability increase [3] -2.65% | viability [4] 95.9% | viability [5] 90.3% | inhibition [6] 1.84%
